Experimental data from ChEMBL document CHEMBL4665801, “Pyrazole-Based Lactate Dehydrogenase Inhibitors with Optimized Cell Activity and Pharmacokinetic Properties” (J Med Chem, 2020).
The source made the active and inactive calls.

How the values were obtained:
[1] = test system: A673; assay: Cytotoxicity against human A673 cells assessed as reduction in cell viability after 48 hrs by CellTiter-Glo assay; type: functional, cell-based; settings: A673, 48 h
[2] = test system: Mus musculus; assay: In vivo inhibition of LDH in human A673 cells xenografted athymic nude CrTac:NCr-Foxn1nu mouse assessed as reduction in tumor LDH activity at 50 mg/kg, iv after 6 hrs by UV-VIS spectrometric method relative to control; type: functional
In short: (§1)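 Female athymic nude mice carried SQ A673 flank xenografts (2 million cells) and received a single IV dose of 50 mg/kg in PBS-based vehicle. Four mice per time point were sacrificed at 1, 3, 6 and 24 h. Frozen tumor (10–50 mg) was pulverized and lysed in PBS pH 7.4 with 0.1% Triton X-100 on ice for 1 h. Cleared lysate (10–20 μg) was assayed with 10 mM pyruvate and 0.3 mM final NADH, reading NADH oxidation at 340 nm at 37 °C.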

[3] = biological target: T1, L-lactate dehydrogenase A chain (Homo sapiens, UniProt P00338); assay: Inhibition of recombinant human LDHA using sodium pyruvate as substrate preincubated for 5 mins followed by diaphorase/resazurin addition and measured after 20 mins by fluorescence based assay
[4] = test system: MIA PaCa-2; assay: Cytotoxicity against human MIA PaCa-2 cells assessed as reduction in cell viability after 48 hrs by CellTiter-Glo assay; type: functional, cell-based; settings: MIA PaCa-2, 48 h
[5] = biological target: L-lactate dehydrogenase B chain (Homo sapiens) (UniProt P07195); assay: Inhibition of recombinant human LDHB using sodium pyruvate as substrate preincubated for 5 mins followed by diaphorase/resazurin addition and measured after 20 mins by fluorescence based assay
Sequence of L-lactate dehydrogenase B chain (Homo sapiens) (P07195 2-334 limits assumed): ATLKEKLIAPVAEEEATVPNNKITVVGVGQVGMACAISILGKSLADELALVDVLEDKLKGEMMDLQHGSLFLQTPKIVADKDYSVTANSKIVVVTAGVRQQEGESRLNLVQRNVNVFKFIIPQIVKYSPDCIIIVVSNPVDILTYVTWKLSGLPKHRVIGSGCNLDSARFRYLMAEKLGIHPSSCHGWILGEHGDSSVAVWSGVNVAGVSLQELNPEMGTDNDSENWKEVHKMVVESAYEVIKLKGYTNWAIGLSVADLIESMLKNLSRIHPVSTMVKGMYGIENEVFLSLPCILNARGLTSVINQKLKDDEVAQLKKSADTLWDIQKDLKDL

[6] = species on record: Sus scrofa; assay: Inhibition of porcine heart MDH using malic acid as substrate preincubated for 10 mins followed by substrate addition and measured after 5 mins by resazurin based fluorescence based assay; settings: time 15.0 min
[7] = biological target: T1, L-lactate dehydrogenase A chain; assay: Inhibition of GS[HiBiT]GS-tagged LDHA (unknown origin) expressed in HEK-293T cells measured after 1 hr by […]; type: cell-based
In short: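 HEK293T cells were transiently transfected for 24 h with CMV-driven LDHA carrying a C-terminal GS[HiBiT]GS tag, then reseeded at 2500 cells/well in DPBS with Ca/Mg and 1 g/L glucose. […] Cells were lysed with NP40, and 11S (100 nM final) plus furimazine was added.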

[8] = test system: Mus musculus; assay: In vivo inhibition of LDH in human A673 cells xenografted athymic nude CrTac:NCr-Foxn1nu mouse assessed as reduction in tumor LDH activity at 50 mg/kg, iv after 1 hr by NADH-based UV-VIS spectrometric method relative to control; type: functional, organism-based; in short: as §1
[9] = biological target: T1, L-lactate dehydrogenase A chain; assay: Inhibition of LDHA in human MIA PaCa-2 cells assessed as decrease in lactate production incubated for 2 hrs by lactate oxidase-coupled fluorescence based assay; type: cell-based
[10] = biological target: T1, L-lactate dehydrogenase A chain; assay: Inhibition of LDHA in human A673 cells assessed as decrease in lactate production incubated for 2 hrs by lactate oxidase-coupled fluorescence based assay; type: cell-based
[11] = Terminal half life in CD-1 mouse at 10 mg/kg, iv and measured up to 24 hrs by LC/MS-MS analysis; type: ADME, organism-based; settings: in vivo
In short: (§2)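 Male CD1 mice, about 6–8 weeks old and 20–30 g, received 10 mg/kg IV in 0.1 M NaOH in PBS adjusted to pH 7–8.5, made fresh on the day of dosing. Three mice per cohort. Blood was taken from the dorsal metatarsal vein at 5, 15, 30 min and 1, 2, 4, 8, 12, 24 h into heparin tubes. Plasma was spun at 4 °C, stored at –75 °C and analysed by LC–MS/MS. For IV dosing Cmax = C0.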

[12] = Cmax in CD-1 mouse at 10 mg/kg, iv and measured up to 24 hrs by LC/MS-MS analysis; type: ADME, organism-based; parameters: route intravenous, dose 10 mg/kg, time <=24; settings: in vivo; in short: as §2
[13] = Volume of distribution at steady state in CD-1 mouse at 10 mg/kg, iv and measured up to 24 hrs by LC/MS-MS analysis; type: ADME, organism-based; settings: in vivo; in short: as §2
[14] = AUClast in CD-1 mouse at 10 mg/kg, iv and measured up to 24 hrs by LC/MS-MS analysis; type: ADME, organism-based; parameters: route intravenous, dose 10 mg/kg, time <=24; settings: in vivo; in short: as §2
[15] = Terminal half life in CD-1 mouse at 50 mg/kg, po and measured up to 24 hrs by LC/MS-MS analysis; type: ADME, organism-based; settings: in vivo
In short: (§3)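 Male CD1 mice, about 6–8 weeks old and 20–30 g, were dosed PO at 40 or 50 mg/kg in 0.1 M NaOH in PBS, pH 7–8.5, prepared the same day. Three mice per cohort. Plasma was spun at 4 °C, frozen at –75 °C and quantified by LC–MS/MS.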

[16] = AUClast in CD-1 mouse at 50 mg/kg, po and measured up to 24 hrs by LC/MS-MS analysis; type: ADME, organism-based; parameters: route oral, dose 50 mg/kg, time <=24; settings: in vivo
In short: as §3, with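 “cohort. Dorsal metatarsal vein blood was collected into heparin at 15, 30 min and 1, 2, 4, 8, 12, 24 h.” for “cohort.”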

[17] = Cmax in CD-1 mouse at 50 mg/kg, po and measured up to 24 hrs by LC/MS-MS analysis; type: ADME, organism-based; parameters: route oral, dose 50 mg/kg, time <=24; settings: in vivo
In short: as §3, with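 “cohort. Dorsal metatarsal vein blood was collected into heparin at 15, 30 min and 1, 2, 4, 8, 12, 24 h.” for “cohort.”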

[18] = Oral bioavailability in CD-1 mouse at 50 mg/kg and measured up to 24 hrs by LC/MS-MS analysis; type: ADME, organism-based; settings: in vivo
In short: as §3, with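 “cohort. Dorsal metatarsal vein blood was collected into heparin at 15, 30 min and 1, 2, 4, 8, 12, 24 h.” for “cohort.”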

Row | SMILES | IC50 [3] | inhibition [5] | inhibition [6] | IC50 [7] | IC50 [9] | IC50 [10] | beta t1/2 [11] | Cmax [12] | Vdss [13] | AUClast [14] | beta t1/2 [15] | AUClast [16] | Cmax [17] | F [18] | IC50 ([9]; mia paca-2) | IC50 ([10]; a673) | IC50 [1] | inhibition [2] | IC50 [4] | inhibition [8]
1 | NS(=O)(=O)c1ccc(Cc2c(-c3cccc(-c4ccccc4)c3)nn(-c3nc(C(=O)O)cs3)c2CC2CC2)cc1 | – | – | – | – | – | – | 0.85 h | – | – | – | – | – | – | – | – | – | – | – | – | –
2 | Cc1ccc(C#Cc2cc(-c3nn(-c4nc(C(=O)O)cs4)c(CC4CC4)c3Cc3ccc(S(N)(=O)=O)c(F)c3)ccc2F)o1 | 47 nM | Active | inactive | 79 nM | 547 nM | 544 nM | 5.1 h | 4770 ng/mL | 10.3 L/kg | 2320 ng·h/mL | 10.7 h | 13520 ng·h/mL | 1260 ng/mL | 106% | – | – | – | – | – | –
3 | Cc1ccc(C#Cc2cccc(-c3nn(-c4nc(C(=O)O)cs4)c(CC4CC4)c3Cc3ccc(S(N)(=O)=O)c(F)c3)c2)o1 | 36 nM | Active | inactive | 168 nM | 432 nM | 450 nM | 5 h | 4570 ng/mL | 12.5 L/kg | 2280 ng·h/mL | 3.7 h | 10170 ng·h/mL | 2280 ng/mL | 89% | – | – | 285 nM | – | 296 nM | –
4 | Cc1ccc(C#Cc2cccc(-c3nn(-c4nc(C(=O)O)cs4)c(CCC4CC4)c3Cc3ccc(S(N)(=O)=O)c(F)c3)c2)s1 | 117 nM | Active | inactive | 152 nM | 172 nM | 174 nM | 5.8 h | 58200 ng/mL | 1.47 L/kg | 9600 ng·h/mL | 3.7 h | 20030 ng·h/mL | 6850 ng/mL | 42% | – | – | 187 nM | – | – | –
5 | Cc1ccc(C#Cc2cc(-c3nn(-c4nc(C(=O)O)cs4)c(CCC4CC4)c3Cc3ccc(S(N)(=O)=O)c(F)c3)ccc2F)s1 | 202 nM | Active | inactive | 200 nM | 197 nM | 390 nM | 6.5 h | 35300 ng/mL | 2.5 L/kg | 6650 ng·h/mL | 3.2 h | 12240 ng·h/mL | 4730 ng/mL | 37% | – | – | 218 nM | Active | 226 nM | Active
6 | Cc1cc(C#Cc2cccc(-c3nn(-c4nc(C(=O)O)cs4)c(CC4CC4)c3Cc3ccc(S(N)(=O)=O)c(F)c3)c2)cs1 | 87 nM | Active | inactive | 95 nM | 657 nM | 494 nM | – | – | – | – | – | – | – | – | – | – | 359 nM | – | 332 nM | –
7 | Cc1ccc(/C=C/c2cccc(-c3nn(-c4nc(C(=O)O)cs4)c(CC4CC4)c3Cc3ccc(S(N)(=O)=O)c(F)c3)c2)s1 | 52 nM | Active | inactive | 158 nM | 331 nM | 357 nM | – | – | – | – | – | – | – | – | – | – | 452 nM | – | 471 nM | –
8 | CC(C)(C)C#Cc1cc(-c2nn(-c3nc(C(=O)O)cs3)c(CC3CC3)c2Cc2ccc(S(N)(=O)=O)c(F)c2)ccc1F | 16 nM | Active | inactive | 75 nM | 137 nM | 141 nM | – | – | – | – | – | – | – | – | – | – | 935 nM | – | 845 nM | –
9 | NS(=O)(=O)c1ccc(Cc2c(-c3cccc(-c4ccccc4)c3)nn(-c3nc(C(=O)O)cs3)c2CCC2CC2)cc1 | 36 nM | Active | inactive | 727 nM | 804 nM | 509 nM | – | – | – | – | – | – | – | – | – | – | 1960 nM | – | 6200 nM | –
10 | CC(C)(C)/C=C/c1cc(-c2nn(-c3nc(C(=O)O)cs3)c(CC3CC3)c2Cc2ccc(S(N)(=O)=O)c(F)c2)ccc1F | 59 nM | Active | inactive | 112 nM | 255 nM | 361 nM | – | – | – | – | – | – | – | – | – | – | 2260 nM | – | 1900 nM | –
11 | CCCCC#Cc1cc(-c2nn(-c3nc(C(=O)O)cs3)c(CC3CC3)c2Cc2ccc(S(N)(=O)=O)c(F)c2)ccc1F | 50 nM | Active | inactive | 106 nM | 298 nM | 405 nM | – | – | – | – | – | – | – | – | – | – | 773 nM | – | 845 nM | –

The next lines start with results.

Row | IC50 [3] | inhibition [5] | inhibition [6] | IC50 [7] | IC50 [9] | IC50 [10] | beta t1/2 [11] | Cmax [12] | Vdss [13] | AUClast [14] | beta t1/2 [15] | AUClast [16] | Cmax [17] | F [18] | IC50 ([9]; mia paca-2) | IC50 ([10]; a673) | SMILES | IC50 [1] | inhibition [2] | IC50 [4] | inhibition [8]
12 | 24 nM | Active | inactive | 106 nM | 361 nM | 420 nM | – | – | – | – | – | – | – | – | – | – | CCCC#Cc1cc(-c2nn(-c3nc(C(=O)O)cs3)c(CC3CC3)c2Cc2ccc(S(N)(=O)=O)c(F)c2)ccc1F | 833 nM | Active | 746 nM | Active
13 | 33 nM | Active | inactive | – | 867 nM | 937 nM | 5.75 h | 5500 ng/mL | 13.9 L/kg | 1820 ng·h/mL | 3.2 h | 3440 ng·h/mL | 1820 ng/mL | 38% | – | – | Cc1ncc(C#Cc2cc(-c3nn(-c4nc(C(=O)O)cs4)c(CC4CC4)c3Cc3ccc(S(N)(=O)=O)c(F)c3)ccc2F)s1 | 569 nM | – | 488 nM | –
14 | 11 nM | Active | inactive | 126 nM | 321 nM | 405 nM | – | – | – | – | – | – | – | – | – | – | C/C=C/c1cc(-c2nn(-c3nc(C(=O)O)cs3)c(CC3CC3)c2Cc2ccc(S(N)(=O)=O)c(F)c2)ccc1F | 614 nM | Active | 528 nM | Active
15 | 25 nM | Active | inactive | 501 nM | 1720 nM | 1420 nM | – | – | – | – | – | – | – | – | – | – | NS(=O)(=O)c1ccc(Cc2c(-c3cccc(-c4ccccc4)c3)nn(-c3nc(C(=O)O)cs3)c2CC2CC2(F)F)cc1 (stereo unspecified) | 4640 nM | – | 10700 nM | –
16 | 15 nM | Active | inactive | 134 nM | 231 nM | 320 nM | – | – | – | – | – | – | – | – | – | – | NS(=O)(=O)c1ccc(Cc2c(-c3ccc(F)c(/C=C/C4CC4)c3)nn(-c3nc(C(=O)O)cs3)c2CC2CC2)cc1F | 833 nM | – | 837 nM | –
17 | 13 nM | Active | inactive | 101 nM | – | – | – | – | – | – | – | – | – | – | 1180 nM | 1170 nM | Cc1nc(C#Cc2cccc(-c3nn(-c4nc(C(=O)O)cs4)c(CC4CC4)c3Cc3ccc(S(N)(=O)=O)c(F)c3)c2)cs1 | 347 nM | – | 471 nM | –
